Active and inactive are the calls of the source. The rule behind the calls is not given here.
Columns and labels:
Adenosine receptor A1 [1] = biological target: T1, Adenosine receptor A1 (Homo sapiens, UniProt P30542); assay: Displacement of [3H]CCPA from human recombinant adenosine A1 receptor expressed in CHO cells; assay type: cell-based
T1 sequence (P30542 whole entry): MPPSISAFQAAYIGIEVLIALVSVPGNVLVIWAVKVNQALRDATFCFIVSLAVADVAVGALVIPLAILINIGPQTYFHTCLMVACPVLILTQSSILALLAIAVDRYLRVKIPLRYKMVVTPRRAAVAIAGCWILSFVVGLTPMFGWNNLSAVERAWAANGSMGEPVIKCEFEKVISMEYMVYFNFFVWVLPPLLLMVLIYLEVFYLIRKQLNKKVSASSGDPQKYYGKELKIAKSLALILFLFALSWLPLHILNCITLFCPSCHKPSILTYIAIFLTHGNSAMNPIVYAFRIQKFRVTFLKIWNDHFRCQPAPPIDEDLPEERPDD

Mus musculus [2] = assay: Anticonvulsant activity in F1 albino mouse assessed as protection against subcutaneous pentylenetetrazole-induced seizures at 300 mg/kg, ip after 1 hr; assay type: functional, organism-based; design: dose 300 mg/kg
Method in brief: (§1)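 Male albino F-1 mice (18–25 g), groups of 1–5 (rotorod 2–8). Compound given ip as a suspension in 0.5% methylcellulose at 30, 100 and 300 mg/kg. Seizures by maximal electroshock or subcutaneous pentylenetetrazole; neurotoxicity by rotorod. Read at 0.5 and 4 h, with some at 0.25, 1 and 2 h. Value is the minimum active dose, with protected (or toxic)/tested animals.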

Mus musculus [3] = assay: Anticonvulsant activity in F1 albino mouse assessed as protection against maximal electroshock-induced seizures at 300 mg/kg, ip after 0.25 hrs; assay type: functional, organism-based; design: dose 300 mg/kg; method in brief: as §1
Mus musculus [4] = assay: Neurotoxicity in F1 albino mouse assessed as minimal motor impairment at 300 mg/kg, ip after 0.25 hrs by rotorod test; assay type: toxicity, organism-based; design: dose 300 mg/kg, route intraperitoneal; conditions: in vivo; method in brief: as §1
Mus musculus [5] = assay: Anticonvulsant activity in F1 albino mouse assessed as protection against maximal electroshock-induced seizures at 300 mg/kg, ip after 4 hrs; assay type: functional, organism-based; design: dose 300 mg/kg; method in brief: as §1
Mus musculus [6] = assay: Anticonvulsant activity in F1 albino mouse assessed as protection against subcutaneous pentylenetetrazole-induced seizures at 300 mg/kg, ip after 4 hrs; assay type: functional, organism-based; design: dose 300 mg/kg; method in brief: as §1
Adenosine receptor A2a [7] = biological target: Adenosine receptor A2a (Homo sapiens, UniProt P29274); assay: Displacement of [3H]MSX-2 from human recombinant adenosine A2A receptor expressed in CHO cells; assay type: cell-based
Adenosine receptor A2b [8] = biological target: T2, Adenosine receptor A2b (Homo sapiens, UniProt P29275); assay: Displacement of [3H]PSB-603 from human recombinant adenosine A2B receptor expressed in CHO cells; assay type: cell-based
T2 sequence (P29275 whole entry): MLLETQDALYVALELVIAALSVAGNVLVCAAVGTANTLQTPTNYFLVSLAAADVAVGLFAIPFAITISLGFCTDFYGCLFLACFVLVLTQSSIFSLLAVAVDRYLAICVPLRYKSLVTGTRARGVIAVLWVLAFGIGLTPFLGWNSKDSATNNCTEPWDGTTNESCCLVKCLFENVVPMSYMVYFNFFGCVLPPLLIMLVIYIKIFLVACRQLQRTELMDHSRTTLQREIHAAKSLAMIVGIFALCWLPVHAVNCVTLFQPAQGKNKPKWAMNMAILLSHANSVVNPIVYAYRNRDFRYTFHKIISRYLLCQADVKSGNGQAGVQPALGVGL
Method in brief: (§2)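 CHO cell membranes expressing the human receptor. Radioligands: A1 [3H]CCPA; A2B [3H]ZM241385 or [3H]PSB-603; A3 [3H]PSB-11. […] Potent compounds run at 6–7 concentrations spanning 3 orders of magnitude; Ki ± SEM.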

CHO = assay: Selectivity ratio of Ki for human recombinant adenosine A2A receptor expressed in CHO cells to Ki for adenosine A2A receptor in rat brain striatal membrane; assay type: cell-based
Method in brief: (§3)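 Ki ratios from radioligand competition binding. Rat A1 used brain cortical membranes and rat A2A used brain striatal membranes. Human A1 and A2A used membranes of CHO cells expressing the receptors. A1 radioligand [³H]CCPA; A2A radioligand [³H]MSX-2. Potent compounds were tested at 6–7 concentrations spanning 3 orders of magnitude.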

Adenosine receptor A2a [9] = biological target: Adenosine receptor A2a (Rattus norvegicus, UniProt P30543); assay: Displacement of [3H]MSX-2 from adenosine A2A receptor in rat brain striatal membrane; assay type: cell membranes
Mus musculus [10] = assay: Neurotoxicity in F1 albino mouse assessed as minimal motor impairment at 300 mg/kg, ip after 0.5 hrs by rotorod test; assay type: toxicity, organism-based; design: dose 300 mg/kg, route intraperitoneal; conditions: in vivo; method in brief: as §1
Mus musculus [11] = assay: Anticonvulsant activity in F1 albino mouse assessed as protection against subcutaneous pentylenetetrazole-induced seizures at 300 mg/kg, ip after 0.25 hrs; assay type: functional, organism-based; design: dose 300 mg/kg; method in brief: as §1
Mus musculus [12] = assay: Anticonvulsant activity in F1 albino mouse assessed as protection against maximal electroshock-induced seizures at 300 mg/kg, ip after 1 hr; assay type: functional, organism-based; design: dose 300 mg/kg; method in brief: as §1
Rattus norvegicus = species: Rattus norvegicus; assay: Selectivity ratio of Ki for adenosine A1 receptor in rat brain cortical membrane to Ki for adenosine A2A receptor in rat brain striatal membrane; assay type: cell membranes; method in brief: as §3
Adenosine receptor A1 [13] = biological target: T3, Adenosine receptor A1 (Rattus norvegicus, UniProt P25099); assay: Displacement of [3H]CCPA from adenosine A1 receptor in rat brain cortical membrane; assay type: cell membranes
T3 sequence (P25099 whole entry): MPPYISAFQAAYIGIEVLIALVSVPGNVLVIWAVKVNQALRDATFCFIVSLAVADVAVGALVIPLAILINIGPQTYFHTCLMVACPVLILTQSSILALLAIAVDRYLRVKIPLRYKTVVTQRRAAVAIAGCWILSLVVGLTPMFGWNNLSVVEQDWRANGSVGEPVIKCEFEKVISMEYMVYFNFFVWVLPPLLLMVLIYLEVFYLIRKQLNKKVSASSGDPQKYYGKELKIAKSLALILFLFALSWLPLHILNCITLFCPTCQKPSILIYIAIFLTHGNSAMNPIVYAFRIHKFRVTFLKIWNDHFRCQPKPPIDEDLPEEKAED

[14] = biological target: T4, Adenosine receptor A1 (Homo sapiens) (UniProt P30542); assay: Displacement of [3H]CCPA from human recombinant adenosine A1 receptor expressed in CHO cells at 10 uM; assay type: cell-based; method in brief: as §2
T4 sequence (whole entry): T1 sequence (P30542 whole entry)

Mus musculus [15] = assay: Anticonvulsant activity in F1 albino mouse assessed as protection against maximal electroshock-induced seizures at 300 mg/kg, ip after 0.5 hrs; assay type: functional, organism-based; design: dose 300 mg/kg; method in brief: as §1
Mus musculus [16] = assay: Neurotoxicity in F1 albino mouse assessed as minimal motor impairment at 300 mg/kg, ip after 4 hrs by rotorod test; assay type: toxicity, organism-based; design: dose 300 mg/kg, route intraperitoneal; conditions: in vivo; method in brief: as §1
Adenosine receptor A3 = biological target: T5, Adenosine receptor A3 (Homo sapiens, UniProt P0DMS8); assay: Displacement of [3H]PSB-11 from human recombinant adenosine A3 receptor expressed in CHO cells; assay type: cell-based
T5 sequence (P0DMS8 whole entry): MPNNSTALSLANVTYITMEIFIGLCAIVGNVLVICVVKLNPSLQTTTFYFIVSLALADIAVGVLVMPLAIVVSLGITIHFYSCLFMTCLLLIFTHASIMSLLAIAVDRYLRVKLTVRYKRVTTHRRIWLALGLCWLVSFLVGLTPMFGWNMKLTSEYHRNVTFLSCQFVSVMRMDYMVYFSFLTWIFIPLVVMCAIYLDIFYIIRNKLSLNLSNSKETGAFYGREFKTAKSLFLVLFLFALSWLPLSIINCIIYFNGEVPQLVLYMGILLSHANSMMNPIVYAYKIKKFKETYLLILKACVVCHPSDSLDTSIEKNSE

Mus musculus [17] = assay: Anticonvulsant activity in F1 albino mouse assessed as protection against subcutaneous pentylenetetrazole-induced seizures at 300 mg/kg, ip after 0.5 hrs; assay type: functional, organism-based; design: dose 300 mg/kg; method in brief: as §1
[18] = biological target: T6, Adenosine receptor A1 (Rattus norvegicus) (UniProt P25099); assay: Displacement of [3H]CCPA from adenosine A1 receptor in rat brain cortical membrane at 25 uM; assay type: cell membranes
T6 sequence (whole entry): T3 sequence (P25099 whole entry)

[19] = biological target: T7, Adenosine receptor A3 (Homo sapiens) (UniProt P0DMS8); assay: Displacement of [3H]PSB-11 from human recombinant adenosine A3 receptor expressed in CHO cells at 10 uM; assay type: cell-based; method in brief: as §2
T7 sequence (whole entry): T5 sequence (P0DMS8 whole entry)

[20] = biological target: T8, Adenosine receptor A2b (Homo sapiens) (UniProt P29275); assay: Displacement of [3H]PSB-603 from human recombinant adenosine A2B receptor expressed in CHO cells at 10 uM; assay type: cell-based; method in brief: as §2
T8 sequence (whole entry): T2 sequence (P29275 whole entry)

Mus musculus [21] = assay: Neurotoxicity in F1 albino mouse assessed as minimal motor impairment at 300 mg/kg, ip after 1 hr by rotorod test; assay type: toxicity, organism-based; design: dose 300 mg/kg, route intraperitoneal; conditions: in vivo; method in brief: as §1
[22] = biological target: T8, Adenosine receptor A2b (Homo sapiens); assay: Displacement of [3H]ZM241385 from human adenosine A2B receptor expressed in CHO cells at 10 uM; assay type: cell-based; method in brief: as §2
Adenosine receptor A2b [23] = biological target: T2, Adenosine receptor A2b; assay: Displacement of [3H]ZM241385 from human adenosine A2B receptor expressed in CHO cells; assay type: cell-based

Chain of Adenosine receptor A2a (Homo sapiens, UniProt P29274) (P29274 whole entry): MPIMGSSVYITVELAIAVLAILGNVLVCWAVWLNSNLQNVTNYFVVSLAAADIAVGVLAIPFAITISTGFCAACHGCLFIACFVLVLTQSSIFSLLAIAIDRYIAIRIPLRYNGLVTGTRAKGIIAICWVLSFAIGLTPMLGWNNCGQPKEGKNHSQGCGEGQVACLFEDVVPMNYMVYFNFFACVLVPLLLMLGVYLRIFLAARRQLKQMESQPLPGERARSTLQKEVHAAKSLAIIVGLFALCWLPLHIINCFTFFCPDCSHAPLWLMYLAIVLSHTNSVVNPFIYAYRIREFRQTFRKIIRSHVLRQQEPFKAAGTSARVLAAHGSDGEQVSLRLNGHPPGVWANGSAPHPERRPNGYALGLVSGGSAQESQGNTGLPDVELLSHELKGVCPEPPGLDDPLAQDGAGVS
Chain of Adenosine receptor A2a (Rattus norvegicus, UniProt P30543) (P30543 whole entry): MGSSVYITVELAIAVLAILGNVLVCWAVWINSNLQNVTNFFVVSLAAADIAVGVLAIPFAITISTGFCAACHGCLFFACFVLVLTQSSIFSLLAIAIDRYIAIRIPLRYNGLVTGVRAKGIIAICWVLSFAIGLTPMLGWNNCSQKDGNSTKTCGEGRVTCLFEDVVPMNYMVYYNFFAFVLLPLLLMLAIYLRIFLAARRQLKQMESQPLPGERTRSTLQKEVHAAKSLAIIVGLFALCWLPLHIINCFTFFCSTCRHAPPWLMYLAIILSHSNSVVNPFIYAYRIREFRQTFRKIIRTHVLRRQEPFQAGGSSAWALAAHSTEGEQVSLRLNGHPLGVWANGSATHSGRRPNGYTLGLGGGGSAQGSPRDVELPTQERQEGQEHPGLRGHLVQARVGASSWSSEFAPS

| Ki (Adenosine receptor A1 [1]) [µM] | Ki (Adenosine receptor A2a [7]) [µM] | Ki (Adenosine receptor A2a [9]) [µM] | Ratio Ki (Rattus norvegicus) | Ki (Adenosine receptor A1 [13]) [µM] | inhibition [14] [%] | Ki (Adenosine receptor A3) [µM] | inhibition [18] [%] | inhibition [19] [%] | SMILES | Activity (Mus musculus [2]) | Activity (Mus musculus [3]) | Activity (Mus musculus [4]) | Activity (Mus musculus [5]) | Activity (Mus musculus [6]) | Activity (Mus musculus [10]) | Activity (Mus musculus [11]) | Activity (Mus musculus [12]) | Activity (Mus musculus [15]) | Activity (Mus musculus [16]) | Activity (Mus musculus [17]) | further results |
| --- | --- | --- | --- | --- | --- | --- | --- | --- | --- | --- | --- | --- | --- | --- | --- | --- | --- | --- | --- | --- | --- |
| > 10 | 1.61 | 0.81 | > 31 | ≥ 25 | 37 | > 10 | 39 | 12 | Cn1c(=O)c2c(nc3n2CCCN3C2CCCCC2)n(C)c1=O | inactive | inactive | Non-toxic | inactive | inactive | Non-toxic | inactive | inactive | inactive | Non-toxic | Active | Ki (Adenosine receptor A2b [8]): > 10 µM; Ratio Ki (CHO): 2; inhibition [20]: 0%; Activity (Mus musculus [21]): Non-toxic |
| > 10 | 3.27 | 4.48 | > 6 | > 25 | 7 | > 10 | 4 | 0 | Cn1c(=O)c2c(nc3n2CCN3C2CCC(O)CC2)n(C)c1=O (mixture of isomers) | inactive | inactive | Non-toxic | inactive | inactive | Non-toxic | inactive | inactive | inactive | Non-toxic | inactive | inhibition [22]: 24%; Ki (Adenosine receptor A2b [23]): > 10 µM; Activity (Mus musculus [21]): Non-toxic |
| > 10 | 1.16 | 2.67 | 4 | > 10 | 41 | > 10 | 4 | 6 | Cn1c(=O)c2c(nc3n2CCCN3C2CCCCCC2)n(C)c1=O | inactive | inactive | Non-toxic | inactive | inactive | Non-toxic | inactive | inactive | inactive | Non-toxic | inactive | Ki (Adenosine receptor A2b [8]): > 10 µM; inhibition [20]: 0%; Activity (Mus musculus [21]): Non-toxic |
